{"source": "paper PMC9444296", "about": "(Investigative Radiology, 2022)", "key": {"[1]": {"assay": "Hepatocyte metabolic stability, negative and positive controls", "assay_type": "in vitro ADME", "conditions": "hepatocyte incubation"}, "[2]": {"system": "LNCaP human prostate tumors", "assay": "Contrast-enhanced MRI of LNCaP prostate tumor xenografts in rats", "assay_type": "in vivo, rat", "conditions": "0.1 mmol/kg IV, 3 T, n = 3", "procedure,_shortened": "(§1)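 Male rats carried subcutaneous flank xenografts of 4 × 10⁶ PC3 or 8 × 10⁶ LNCaP cells in Matrigel-PBS (1:1) and were imaged once tumours exceeded 100 mm³. Scans used 1 mm slices, 2 averages and a 128 × 128 matrix. The same tumour-bearing rats were reused across agents and doses, with a clinical Gd agent at 0.1 mmol Gd/kg as comparator.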"}, "[3]": {"conditions": "cited from earlier work"}, "[4]": {"system": "PC3 human prostate cancer xenografts", "assay": "Contrast-enhanced MRI of PC3 prostate tumor xenografts in rats", "assay_type": "in vivo, rat", "conditions": "PC3 tumors in rats, 0.1 mmol/kg IV, 3 T, n = 6", "procedure,_shortened": "as §1"}, "CYP2C8": {"target": "CYP2C8 (Homo sapiens, UniProt P10632)", "sequence (P10632 whole entry)": "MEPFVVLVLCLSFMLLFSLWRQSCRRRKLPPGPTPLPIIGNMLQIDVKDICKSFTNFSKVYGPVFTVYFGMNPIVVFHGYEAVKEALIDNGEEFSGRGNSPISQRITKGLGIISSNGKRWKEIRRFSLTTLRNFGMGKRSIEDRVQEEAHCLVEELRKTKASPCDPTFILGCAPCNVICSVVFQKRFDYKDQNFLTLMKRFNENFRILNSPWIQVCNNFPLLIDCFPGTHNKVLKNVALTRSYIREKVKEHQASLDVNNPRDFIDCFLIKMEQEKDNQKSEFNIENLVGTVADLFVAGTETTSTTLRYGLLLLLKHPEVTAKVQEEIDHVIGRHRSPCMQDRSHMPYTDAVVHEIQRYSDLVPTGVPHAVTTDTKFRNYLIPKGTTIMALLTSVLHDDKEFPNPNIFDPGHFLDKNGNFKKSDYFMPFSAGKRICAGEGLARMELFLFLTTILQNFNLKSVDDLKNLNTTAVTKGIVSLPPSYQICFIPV", "assay": "CYP2C8 inhibition in human liver microsomes", "assay_type": "in vitro ADME", "conditions": "CYP2C8, positive control selective inhibitor"}, "CYP1A2": {"system": "CYP1A2", "conditions": "positive control 50 μM, CYP1A2, human primary hepatocytes"}, "CYP2B6 [5]": {"system": "CYP2B6", "conditions": "positive control 1000 μM, CYP2B6, human primary hepatocytes"}, "CYP2D6": {"target": "CYP2D6 (Homo sapiens, UniProt P10635)", "sequence (P10635 whole entry)": "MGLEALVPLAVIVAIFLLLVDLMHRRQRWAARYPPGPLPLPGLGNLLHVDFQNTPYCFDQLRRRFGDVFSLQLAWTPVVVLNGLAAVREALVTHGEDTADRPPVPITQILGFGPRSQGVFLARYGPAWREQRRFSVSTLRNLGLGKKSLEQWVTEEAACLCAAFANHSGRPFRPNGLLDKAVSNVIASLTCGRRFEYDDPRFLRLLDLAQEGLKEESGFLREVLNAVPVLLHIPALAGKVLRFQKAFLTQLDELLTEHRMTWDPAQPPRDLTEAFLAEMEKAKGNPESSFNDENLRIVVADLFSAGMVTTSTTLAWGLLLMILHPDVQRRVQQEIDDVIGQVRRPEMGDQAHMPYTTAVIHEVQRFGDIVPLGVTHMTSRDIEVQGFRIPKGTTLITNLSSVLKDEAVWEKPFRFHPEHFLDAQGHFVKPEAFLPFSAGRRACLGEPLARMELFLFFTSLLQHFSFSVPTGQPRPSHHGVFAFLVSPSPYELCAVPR", "assay": "CYP2D6 inhibition in human liver microsomes", "assay_type": "in vitro ADME", "conditions": "CYP2D6, positive control selective inhibitor, human liver microsomes"}, "CYP2C9": {"target": "CYP2C9 (Homo sapiens, UniProt P11712)", "sequence (P11712 whole entry)": "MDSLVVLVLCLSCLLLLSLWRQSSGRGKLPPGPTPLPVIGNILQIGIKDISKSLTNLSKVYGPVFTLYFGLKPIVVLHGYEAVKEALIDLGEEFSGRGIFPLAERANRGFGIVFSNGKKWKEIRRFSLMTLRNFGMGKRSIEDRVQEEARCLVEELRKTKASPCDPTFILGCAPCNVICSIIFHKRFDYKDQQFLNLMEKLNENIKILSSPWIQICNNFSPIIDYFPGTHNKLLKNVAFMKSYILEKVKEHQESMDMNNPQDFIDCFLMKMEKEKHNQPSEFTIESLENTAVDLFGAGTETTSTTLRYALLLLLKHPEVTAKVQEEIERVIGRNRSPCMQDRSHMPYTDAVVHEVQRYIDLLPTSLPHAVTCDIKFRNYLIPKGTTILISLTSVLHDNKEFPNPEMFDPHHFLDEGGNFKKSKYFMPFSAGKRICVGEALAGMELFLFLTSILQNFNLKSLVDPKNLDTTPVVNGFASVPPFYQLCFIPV", "assay": "CYP2C9 inhibition in human liver microsomes", "conditions": "CYP2C9, positive control selective inhibitor, human liver microsomes"}, "[6]": {"assay": "Metabolic pathway study in human liver microsomes", "assay_type": "in vitro ADME", "conditions": "120 minutes"}, "CYP2B6 [7]": {"target": "CYP2B6 (Homo sapiens, UniProt P20813)", "sequence (P20813 whole entry)": "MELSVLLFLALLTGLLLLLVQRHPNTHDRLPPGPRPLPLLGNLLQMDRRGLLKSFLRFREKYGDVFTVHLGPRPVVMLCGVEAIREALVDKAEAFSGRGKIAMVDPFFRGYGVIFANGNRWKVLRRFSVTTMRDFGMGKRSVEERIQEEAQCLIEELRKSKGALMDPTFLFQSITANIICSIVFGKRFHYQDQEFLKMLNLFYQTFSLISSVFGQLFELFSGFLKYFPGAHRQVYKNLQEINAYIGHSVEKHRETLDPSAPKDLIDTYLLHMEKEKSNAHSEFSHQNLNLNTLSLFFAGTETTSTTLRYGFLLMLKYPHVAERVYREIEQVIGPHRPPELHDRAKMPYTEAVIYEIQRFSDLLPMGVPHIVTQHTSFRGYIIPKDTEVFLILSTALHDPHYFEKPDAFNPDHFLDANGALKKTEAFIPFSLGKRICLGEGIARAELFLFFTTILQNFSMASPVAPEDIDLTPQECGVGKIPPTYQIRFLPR", "conditions": "CYP2B6, positive control selective inhibitor, human liver microsomes"}, "EDB protein fragment": {"target": "EDB protein fragment (Homo sapiens, UniProt P02751)", "sequence (P02751 1271-1359 limits assumed)": "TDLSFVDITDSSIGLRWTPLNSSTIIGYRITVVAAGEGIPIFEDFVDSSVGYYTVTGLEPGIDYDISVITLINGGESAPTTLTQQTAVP", "conditions": "cited from earlier work"}}, "note": "Where two headings read alike, the source gives them in different places. Where no end group is shown, it is not given here.", "data": [{"compound": "O=c1ccc2ccc(O)cc2o1", "note": "[7-hydroxycoumarin]", "values": [{"measurement": "remaining substrate in the positive control", "setting": "[1]", "value": 18.8, "unit": "%"}]}, {"compound": "CC(O)CN1CCN(CC(=O)[O-])CCN(CC(=O)[O-])CCN(CC(=O)[O-])CC1.[Gd+3]", "note": "(centres unmarked) [Gadoteridol, gadoteridol]", "values": [{"measurement": "CNR", "setting": "[2]", "value": "1.79 ± 0.74"}, {"measurement": "r1 Relaxivity", "setting": "[3]; 1.4 T, H2O", "value": "3.2 (H2O) mM^−1 s^−1"}, {"measurement": "r1 Relaxivity", "setting": "[3]; 1.5 T, H2O", "value": "2.9 (H2O) mM^−1 s^−1"}, {"measurement": "r1 Relaxivity", "setting": "[3]; 1.5 T, plasma", "value": 4.1, "unit": "mM⁻¹ s⁻¹"}, {"measurement": "r1 Relaxivity", "setting": "[3]; 3.0 T, H2O", "value": "2.8 (H2O) mM^−1 s^−1"}, {"measurement": "r1 Relaxivity", "setting": "[3]; 3.0 T, plasma", "value": 3.7, "unit": "mM⁻¹ s⁻¹"}, {"measurement": "CNR", "setting": "[4]; 10 minutes postinjection", "value": "1.32 ± 0.58"}, {"measurement": "CNR", "setting": "[4]; 30 minutes postinjection", "value": "1.714 ± 0.69"}]}, {"compound": "CC(C)(O)c1ccccc1CC[C@@H](SCC1(CC(=O)O)CC1)c1cccc(/C=C/c2ccc3ccc(Cl)cc3n2)c1", "note": "[montelukast, reference compound]", "values": [{"measurement": "enzyme activity decreased by", "setting": "CYP2C8", "value": 80.0, "unit": "%"}]}, {"compound": "COc1ccc2[nH]c([S+]([O-])Cc3ncc(C)c(OC)c3C)nc2c1", "note": "(centres unmarked) [omeprazole, reference compound]", "values": [{"measurement": "increase of enzyme activity vs vehicle control", "setting": "CYP1A2", "value": "about 40 fold"}, {"measurement": "increase of mRNA expression vs vehicle control", "setting": "CYP1A2", "value": "about 62 fold"}]}, {"compound": "CCC1(c2ccccc2)C(=O)NC(=O)NC1=O", "note": "[phenobarbital, reference compound]", "values": [{"measurement": "increase of enzyme activity vs vehicle control", "setting": "CYP2B6 [5]", "value": "~12", "unit": "fold"}, {"measurement": "increase of mRNA expression vs vehicle control", "setting": "CYP2B6 [5]", "value": "~14", "unit": "fold"}]}, {"compound": "C=C[C@H]1C[N@@]2CC[C@H]1C[C@@H]2[C@@H](O)c1ccnc2ccc(OC)cc12", "note": "[quinidine, reference compound]", "values": [{"measurement": "enzyme activity decreased by", "setting": "CYP2D6", "value": 91.2, "unit": "%"}]}, {"compound": "Nc1ccc(S(=O)(=O)Nc2ccnn2-c2ccccc2)cc1", "note": "[sulfaphenazole, reference compound]", "values": [{"measurement": "enzyme activity decreased by", "setting": "CYP2C9", "value": 87.4, "unit": "%"}]}, {"compound": "C[C@]12CC[C@H]3[C@@H](CCC4=CC(=O)CC[C@@]43C)[C@@H]1CC[C@@H]2O", "note": "[testosterone, reference compound]", "values": [{"measurement": "remaining testosterone (systematic control)", "setting": "[6]", "value": 11.4, "unit": "%"}, {"measurement": "remaining substrate in the positive control", "setting": "[1]", "value": 9.29, "unit": "%"}]}, {"compound": "S=P(N1CC1)(N1CC1)N1CC1", "note": "[thiotepa, reference compound]", "values": [{"measurement": "enzyme activity decreased by", "setting": "CYP2B6 [7]", "value": 89.2, "unit": "%"}]}, {"compound": "TVRTSAD [ZD2]", "values": [{"measurement": "binding affinity to the EDB fragment", "setting": "EDB protein fragment", "value": "moderate binding affinity"}]}]}
